One assay concerns Bacillus subtilis. The experiment in a line: Antibacterial activity against Bacillus subtilis by broth dilution assay. In kind it is functional. The method in brief: (§1)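 Broth dilution assay for the minimum growth-inhibitory concentration against Gram-positive and Gram-negative bacteria and fungi. Each organism was cultured under its own growth conditions.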
On the technique in general: Broth dilution looks for growth in wells or tubes with falling amounts of substance.

In assay [1] the test system is Phytophthora capsici. Briefly: Induction of Phytophthora capsici zoospore lytic activity at 1 ug/ml after 5 to 60 mins by homogeneous solution method. The class given is functional, organism-based.
In another assay the test system is Colletotrichum acutatum. Briefly: Antifungal activity against Colletotrichum acutatum by broth dilution assay. In kind it is functional. The method in brief:
as §1

The next assay concerns Staphylococcus aureus. Briefly: Antibacterial activity against Staphylococcus aureus by broth dilution assay. The class given is functional. The method in brief:
as §1

Assay [2] deals with Phytophthora capsici. Briefly: Inhibition of Phytophthora capsici zoospore motility after 15 to 60 mins by homogeneous solution method. In kind it is functional, organism-based.
In another assay the test system is Salmonella typhi. The experiment in a line: Antibacterial activity against Salmonella typhi by broth dilution assay. The class given is functional, Salmonella enterica subsp. enterica serovar Typhi. As to conditions: Salmonella enterica. An outline of the steps:
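Broth dilution test giving the minimum concentration that inhibits growth, run against Gram-positive and Gram-negative bacteria. Growth conditions were kept specific to each organism during culture.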

The subject of the next assay is Botrytis cinerea. Briefly: Antifungal activity against Botrytis cinerea by broth dilution assay. The class given is functional. An outline of the steps: as §1
Assay [3] relates to Phytophthora capsici. The experiment in a line: Induction of Phytophthora capsici zoospore lytic activity at 10 ug/ml after 60 mins by homogeneous solution method. The class given is functional, organism-based.
The subject of another assay is Pseudomonas aeruginosa. Briefly: Antibacterial activity against Pseudomonas aeruginosa by broth dilution assay. In kind it is functional. The method in brief: as §1
Assay [4] deals with Phytophthora capsici. The experiment in a line: Inhibition of Phytophthora capsici zoospore motility at 5 ug/ml by homogeneous solution method. In kind it is functional, organism-based. As to conditions: TDE = time-dependent effect.
The test system of the next assay is Rhizoctonia solani. The experiment in a line: Antifungal activity against Rhizoctonia solani by broth dilution assay. In kind it is functional. The method in brief:
as §1

The test system of assay [5] is Phytophthora capsici. Briefly: Induction of Phytophthora capsici zoospore lytic activity at 50 ug/ml after 30 mins by homogeneous solution method. In kind it is functional, organism-based.
Assay [6] concerns Phytophthora capsici. The experiment in a line: Inhibition of Phytophthora capsici zoospore motility at 1 ug/ml after 15 to 60 mins by homogeneous solution method. The class given is functional, organism-based.
Assay [7] deals with Phytophthora capsici. The experiment in a line: Inhibition of Phytophthora capsici zoospore motility at 500 ug/ml after 15 to 60 mins by homogeneous solution method. In kind it is functional, organism-based.
Assay [8] concerns Phytophthora capsici. The experiment in a line: Induction of Phytophthora capsici zoospore lytic activity at 500 ug/ml after 5 to 60 mins by homogeneous solution method. In kind it is functional, organism-based.

Values after ≈ are worked out from the molar mass of the structure shown. Active and inactive are the calls of the source. The calls are words filed in the database; no cut-off is given here. Where a SMILES comes first, the peptide text is derived from it.

As for `CCC(C)CC(C)CCCCCCCC[C@@H]1CC(=O)N[C@@H](CCC(=O)O)C(=O)N[C@@H](C(C)C)C(=O)N[C@@H](CC(C)C)C(=O)N[C@@H](C)C(=O)N[C@@H](CC(=O)O)C(=O)N[C@@H](CC(C)C)C(=O)N[C@@H](CC(C)C)C(=O)O1` (stereo partly drawn) (HELM PEPTIDE1{E.V.L.A.D.L.L}|CHEM1{[CCC(C)CC(C)CCCCCCCC[C@H](CC(=O)[*:1])O[*:2]]}$PEPTIDE1,CHEM1,1:R1-1:R1|PEPTIDE1,CHEM1,7:R2-1:R2$$$V2.0), the MIC – broadly, the least concentration at which growth counts as inhibited – in the assay on Bacillus subtilis was 16 µg/mL (≈ 15.4 µM); in the assay with Colletotrichum acutatum, 8 µg/mL (≈ 7.72 µM); with Staphylococcus aureus, 16 µg/mL (≈ 15.4 µM); against Salmonella typhi it was 16 µg/mL (≈ 15.4 µM); in the assay on Botrytis cinerea it was 4 µg/mL (≈ 3.86 µM); with Pseudomonas aeruginosa, 16 µg/mL (≈ 15.4 µM). Further, the MIC against Rhizoctonia solani is 4 µg/mL (≈ 3.86 µM). Moreover, the result in the assay on Phytophthora capsici [1], with Phytophthora capsici [3] and with Phytophthora capsici [5] was Active. For the same compound, in the assay on Phytophthora capsici [2], the half-maximal inhibitory concentration (IC50) (commonly the midpoint of a concentration-inhibition curve) turned out to be 1 µg/mL (≈ 0.965 µM). In addition, the inhibition result was “Dose-dependent effect” in the assay with Phytophthora capsici [2] and “tde” with Phytophthora capsici [4]. Moreover, the inhibition entry in the assay with Phytophthora capsici [6] was “Active”.

In the case of `CCC(C)CCCCCCCCCC[C@@H]1CC(=O)N[C@@H](CCC(=O)O)C(=O)N[C@@H](C(C)C)C(=O)N[C@@H](CC(C)C)C(=O)N[C@@H](C)C(=O)N[C@@H](CC(=O)O)C(=O)N[C@@H](CC(C)C)C(=O)N[C@@H](CC(C)C)C(=O)O1` (stereo partly drawn) (HELM PEPTIDE1{E.V.L.A.D.L.L}|CHEM1{[CCC(C)CCCCCCCCCC[C@H](CC(=O)[*:1])O[*:2]]}$PEPTIDE1,CHEM1,1:R1-1:R1|PEPTIDE1,CHEM1,7:R2-1:R2$$$V2.0), in the assay with Phytophthora capsici [7], the inhibition result is “Active”. The minimal inhibitory concentration (MIC) against Bacillus subtilis came out at 32 µg/mL (≈ 31.3 µM); with Colletotrichum acutatum it was 8 µg/mL (≈ 7.83 µM); with Staphylococcus aureus, 16 µg/mL (≈ 15.7 µM); against Salmonella typhi it was 32 µg/mL (≈ 31.3 µM); against Botrytis cinerea, 8 µg/mL (≈ 7.83 µM); with Pseudomonas aeruginosa it was 16 µg/mL (≈ 15.7 µM). Moreover, inhibition of growth in the assay on Rhizoctonia solani (MIC) required 8 µg/mL (≈ 7.83 µM). In addition, in the assay with Phytophthora capsici [2], the 50% inhibitory concentration (IC50) was determined as 400 µg/mL (≈ 391 µM). The figures for the inhibition entry in the assay with Phytophthora capsici [2] and in the assay with Phytophthora capsici [4] were “Dose-dependent effect” and “tde”, respectively. Also, the result in the assay with Phytophthora capsici [8] was inactive.

Regarding `C[C@@H]1[C@H](O)[C@@H](C)/C=C/C=C/C=C/C=C/C=C/C=C/C=C/[C@H](O[C@@H]2O[C@H](C)[C@@H](O)[C@H](N)[C@@H]2O)C[C@@H]2O[C@](O)(C[C@@H](O)C[C@@H](O)[C@H](O)CC[C@@H](O)C[C@@H](O)CC(=O)O[C@H]1C)C[C@H](O)[C@H]2C(=O)O` [AMPHOTERICIN B], the MIC in the assay on Colletotrichum acutatum, against Botrytis cinerea and in the assay on Rhizoctonia solani was 1 µg/mL (≈ 1.08 µM) each time.

Regarding `CC[C@H]1OC(=O)[C@H](C)[C@@H](O[C@H]2C[C@@](C)(OC)[C@@H](O)[C@H](C)O2)[C@H](C)[C@@H](O[C@@H]2O[C@H](C)C[C@H](N(C)C)[C@H]2O)[C@](C)(O)C[C@@H](C)CN(C)[C@H](C)[C@@H](O)[C@]1(C)O` [AZITHROMYCIN], the MIC against Bacillus subtilis, in the assay on Staphylococcus aureus, against Salmonella typhi and against Pseudomonas aeruginosa was 2 µg/mL (≈ 2.67 µM) in each case.
